The source of these data is PubChem BioAssay.

SMILES strings stand for the structures. Calls of active or inactive are those of the source.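 Rule for the calls, unless noted: active = inhibition above 20% together with a positive visual image hit; inconclusive = visual image hit but inhibition not above 20%; inactive = no visual image hit.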

The nature of test [1]: inhibitors of TNFa-induced NFkB p65 translocation, primary screen, imaging, HUVEC, MLSMR starter and 10KST1 sets (AID 438).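 For inhibition: signal is the nuclear over cytoplasmic p65 intensity ratio per well.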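 Note: compound added about 3h40 before a 20 min TNFalpha stimulation.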 To be noted: HUVEC TNFa-induced p65 nuclear translocation; cell count: measured here: nuclei count (cytotoxicity indicator), at 2.08 µM; inhibition: at 2 µM, stronger effect = higher value, 0% TNFa-plus-vehicle, 100% no-TNFa wells.
Test [2] is described as follows: endothelial E-selectin expression blockers – imaging, HUVEC, immunofluorescence, MLSMR starter and 10KST1 sets, primary screen (AID 487;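 active = visually confirmed hit in the image check and inhibition above 20%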;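 for inhibition: signal is fraction of cell area covered by stained E-selectin grains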;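 for nuclei count: 100% = median nuclei count of all wells on the same plate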). As to conditions: HUVEC TNFalpha-induced E-selectin immunofluorescence imaging, at 2 µM; inhibition: stronger effect = higher value; nuclei count: measured here: cell number, toxicity.
Test [3] can be described thus: Primary imaging screen for DUSP6 inhibitors that restore phospho-Erk in transfected HeLa cells, chemical complementation (AID 609;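 active = compounds giving at least 50% inhibition in the cell-based MKP-3 phosphatase rescue imaging test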;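 for inhibition: phospho-Erk level distribution per well compared with pooled transfected vehicle control wells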). To be noted: HeLa MKP-3 transfected, phospho-Erk imaging KS statistic, at 10 µM, cells stimulated with TPA for 15 min.
Test [4] addresses Dual specificity protein phosphatase 6 (Homo sapiens) (UniProt Q16828). The test is described as above. To be noted: HeLa MKP-3 transfected, phospho-Erk imaging KS statistic; at 10 µM; stronger effect = higher value; cells stimulated with TPA for 15 min.
In test [5] the target is Voltage-gated potassium channel subunit beta-2 (Rattus norvegicus) (UniProt P62483). The experiment in a line: inhibitors of rat Kvbeta2 reductase activity – biochemical, NADPH fluorescence, primary screen (AID 622;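 active = fluorescence slope higher than the sample average by over 3 SD, cut at about -0.22 in these data, passing the limit was not always enough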;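 note: slope of raw intensity against log time taken from 70 to 1610 s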). As to conditions: recombinant KvBeta, 4-cyanobenzaldehyde reduction, at 10 µM, stronger effect = higher value.
Chain of Voltage-gated potassium channel subunit beta-2 (Rattus norvegicus) (P62483 whole entry, looked up): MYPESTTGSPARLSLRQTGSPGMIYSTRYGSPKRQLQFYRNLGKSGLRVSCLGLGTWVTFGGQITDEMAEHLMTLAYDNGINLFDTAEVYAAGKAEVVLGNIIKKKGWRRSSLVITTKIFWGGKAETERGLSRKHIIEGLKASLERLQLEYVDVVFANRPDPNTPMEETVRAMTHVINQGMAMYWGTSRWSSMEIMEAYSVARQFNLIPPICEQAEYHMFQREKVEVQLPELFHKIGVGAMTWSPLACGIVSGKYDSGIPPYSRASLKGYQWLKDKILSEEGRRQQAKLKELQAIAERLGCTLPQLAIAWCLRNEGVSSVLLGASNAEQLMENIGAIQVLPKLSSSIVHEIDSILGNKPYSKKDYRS
Test [6] shares this target. The experiment in a line: enhancers of rat Kvbeta2 NADPH turnover – biochemical, NADPH fluorescence, primary screen (AID 623;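 active = NADPH fluorescence slope more negative than the mean of all samples by about 3 SD, 99.7% confidence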;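 note: fluorescence intensity change per second fitted from 20 to 320 s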). To be noted: Recombinant KvBeta, NADPH fluorescence decrease slope, 10 min; at 10 µM; stronger effect = lower value.
Test [7] deals with Muscarinic acetylcholine receptor M4 (Homo sapiens) (UniProt P08173). The experiment in a line: M4-linked GIRK flux change, two-sided – cell-based, HEK293 M4/GIRK, thallium flux, BTC-AM, M4 allosteric agonist project, primary screen (AID 625;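 active = fluorescence slope after compound addition differing from the mean of all tested samples at 99.7% confidence, mostly higher but some lower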;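 note: thallium influx through GIRK channels coupled to M4 in HEK293 cells with BTC-AM dye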). To be noted: at 10 µM, actives lie on both sides. An outline of the steps: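 System: HEK293 cells with M4 receptor and GIRK channels | Incubation: Cells overnight at 37 °C, BTC-AM loading 1 h, reads 2 min total | Technique: Kinetic BTC-AM fluorescence sampled at 1 Hz, 10 s pre-addition baseline | Measure: Post-addition slope, 15–24 s, of baseline-normalized fluorescence | Control set: Carbachol positive, DMSO negative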
Chain of Muscarinic acetylcholine receptor M4 (Homo sapiens) (P08173 whole entry, looked up): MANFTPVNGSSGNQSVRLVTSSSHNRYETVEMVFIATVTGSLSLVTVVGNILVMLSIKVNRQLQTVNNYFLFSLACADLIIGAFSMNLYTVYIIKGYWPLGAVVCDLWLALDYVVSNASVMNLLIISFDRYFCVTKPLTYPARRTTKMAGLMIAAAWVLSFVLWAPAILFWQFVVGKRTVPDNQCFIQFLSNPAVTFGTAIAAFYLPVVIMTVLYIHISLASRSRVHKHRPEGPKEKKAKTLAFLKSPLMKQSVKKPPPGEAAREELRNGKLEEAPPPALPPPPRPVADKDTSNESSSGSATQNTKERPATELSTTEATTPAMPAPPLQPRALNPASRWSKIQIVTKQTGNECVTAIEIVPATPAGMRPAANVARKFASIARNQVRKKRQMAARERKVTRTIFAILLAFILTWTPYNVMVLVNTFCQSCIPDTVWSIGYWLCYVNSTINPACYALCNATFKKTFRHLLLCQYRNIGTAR

Test [8] is described as follows: inhibitors of larval lipid processing in zebrafish, primary screen, whole organism, PED6 fluorescence, gall bladder and intestine (AID 686;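 active = a full or partial loss of lipid-probe fluorescence in the fish gall bladder, intestine or both, judged by eye; inactive = no fluorescence loss, or compound toxic to the fish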;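 note: larvae 5 to 7 days old with five fish per well; signal comes from phospholipase A2 cleavage of quenched PED6 carried via bile; overnight exposure to compound and PED6 before scoring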). To be noted: Zebrafish larvae PED6 lipid processing, fluorescence scoring; screened at 20 µM (by protocol). The procedure, abridged:
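Test system – live zebrafish larvae aged 5-7 days, whole organism · Buffer or medium – E3 fish medium · Reagent – quenched phospholipase substrate PED6, 100 nM final, ingested by larvae · Doses – 20 µM single dose · Incubation – overnight compound and PED6 incubation · Technique – visual fluorescence microscopy scoring of gall bladder, gut · Read-out basis – visual per-well fluorescence inhibition score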

The nature of test [9]: loss of swimming-algae plug formation – whole organism, Chlamydomonas reinhardtii, WT vs cilia-less mutant, absorbance, 96-well, primary screen (AID 463189;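 active = inhibition at or above 50% relative to wild type and mutant plate controls; inactive = inhibition below 50%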;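 note: 0% = wild type cc124 cells in DMSO and 100% = ciliumless bld1 mutant cells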). As to conditions: Chlamydomonas reinhardtii gravitaxis, OD600 absorbance, 2 days; at 10 µM; stronger effect = higher value.
The mark [10] stands for this setting: measured here: cell density z-score.
Where [11] appears, read: measured here: nuclear c-Myc green intensity z-score.
Where [12] appears, read: measured here: nuclear pErk red intensity z-score, stronger effect = higher value.

Chain of Dual specificity protein phosphatase 6 (Homo sapiens) (Q16828 whole entry, looked up): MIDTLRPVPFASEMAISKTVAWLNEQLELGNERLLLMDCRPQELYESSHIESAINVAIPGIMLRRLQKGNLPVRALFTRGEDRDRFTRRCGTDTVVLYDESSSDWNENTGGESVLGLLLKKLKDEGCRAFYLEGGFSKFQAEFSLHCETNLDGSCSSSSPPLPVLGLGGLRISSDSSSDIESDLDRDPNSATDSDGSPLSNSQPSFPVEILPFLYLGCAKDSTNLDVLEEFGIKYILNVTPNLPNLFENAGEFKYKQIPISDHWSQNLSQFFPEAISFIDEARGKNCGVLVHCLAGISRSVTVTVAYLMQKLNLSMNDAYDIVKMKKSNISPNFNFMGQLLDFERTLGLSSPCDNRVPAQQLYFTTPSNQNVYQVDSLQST

As a reminder, the inhibition is the relative decrease from the control value, in per cent. For `Cc1ccc(-n2ncc3c(N4CCCC4)ncnc32)c(C)c1`, the cell count in [1] is 615. For the same compound, the inhibition was -13.7% (inactive) in test [1], 4.8% (inactive) in test [2], -2.59% (inactive) in test [4] and 147% (active) in test [9]. Moreover, the nuclei count in test [2] was 158%. The figures for the z-score in test [3] (setting [10]), in test [3] (setting [11]) and in [3] (setting [12]) were 0.427, -1.76 and -0.345, respectively. Also, the fluorescence slope in test [5] was -0.327 (inactive); in test [7] it was 0.00689 (inactive). The NADPH fluorescence slope in [6] is -4.9e-06 (inactive). Besides, the compound was called inactive in test [8].

For the compound `CC1=C(C#N)C(=O)OC(C)(C)C1`, in test [1], the cell count was 660. In addition, the inhibition in test [1] was -3.9% (inactive); in test [2], -22.9% (inactive); in [4] it was -1.98% (inactive); in [9], -18.3% (inactive). In test [2], the nuclei count amounted to 101%. In addition, the z-score in test [3] (setting [10]) was -2.1; in test [3] (setting [11]), 0.204; in test [3] (setting [12]), -1.02. The fluorescence slope in [5] was -0.489 (inactive); in [7], 0.00496 (inactive). Further, the NADPH fluorescence slope in test [6] is -7.4e-05 (inactive). Besides, the outcome in test [8] was inactive.

With `C=CCn1c(SCC(=O)c2ccc(NS(=O)(=O)c3ccccc3)cc2)nnc1-c1cccs1`, the cell count in test [1] amounted to 682. Also, the inhibition in test [1] was 3.2% (inactive); in test [2] it was -98.4% (inactive); in [4] it was -13.3% (inactive); in test [9], -10.7% (inactive). The compound also had a nuclei count in [2] of 156%. Also, the z-score in test [3] (setting [10]) was -0.412; in [3] (setting [11]), -0.46; in test [3] (setting [12]) it was 0.993. For the same compound, the fluorescence slope in [5] is -0.473 (inactive); in test [7] it was 0.00636 (inactive). For the same compound, the NADPH fluorescence slope in test [6] is -4.5e-05 (inactive). Further, in test [8], the compound was classed as inactive.

With `CCN(CC)CCOC(=O)c1c(C)n(C)c2ccc(OC)cc12`, the cell count in test [1] was found to be 669. For the same compound, the inhibition was -3.7% (inactive) in test [1], -50.2% (inactive) in test [2], 4.37% (inactive) in [4] and 32.6% (inactive) in test [9]. In test [2], this compound yielded a nuclei count of 150%. Besides, the z-score is 0.791 in test [3] (setting [10]), -1.04 in test [3] (setting [11]) and -1.03 in test [3] (setting [12]). In addition, the fluorescence slope in [5] is -0.466 (inactive); in test [7], 0.00645 (inactive). In addition, in test [6], the NADPH fluorescence slope is -0.000107 (inactive). Further, the result in test [8] was inactive.

For `C=C(C)Cn1c(-c2ccc(OC)cc2)nc2ccccc21`, the cell count in [1] was determined as 377. The inhibition in test [1] was 0.8% (inactive); in test [2] it was -113% (inactive); in test [4], -6.86% (inactive); in [9], 25.6% (inactive). Besides, the nuclei count in test [2] was 157%. Besides, the figures for the z-score in [3] (setting [10]), in test [3] (setting [11]) and in test [3] (setting [12]) were -0.296, -0.903 and 0.627, respectively. In addition, the fluorescence slope is -0.461 (inactive) in test [5] and 0.00384 (inactive) in test [7]. In addition, the NADPH fluorescence slope in test [6] was -0.000111 (inactive). Also, the outcome in [8] was “inactive; toxic”.

`Cn1c(Cl)nc2c1c(=O)n(Cc1cccc(Br)c1)c(=O)n2C`: the cell count in [1] worked out at 691. The inhibition in [1] is -8.5% (inactive); in test [2], -97.4% (inactive); in test [4], 3.97% (inactive); in [9], -10.8% (inactive). The nuclei count in test [2] turned out to be 169%. Further, the z-score in [3] (setting [10]) was -1.75; in test [3] (setting [11]) it was 0.296; in [3] (setting [12]), 0.815. Besides, the fluorescence slope in test [5] was -0.507 (inactive); in test [7], 0.00593 (inactive). For the same compound, the NADPH fluorescence slope in test [6] was -1.8e-05 (inactive). For the same compound, the call in test [8] was inactive.

As to `COC(=O)NCC12CC3CC(C1)CC(CNC(=O)OC)(C3)C2`, the cell count in test [1] is 541. For the same compound, the inhibition in [1] was 2.3% (inactive); in test [2] it was -75% (inactive); in [4] it was 5.42% (inactive); in [9] it was -5.97% (inactive). This compound also gave a nuclei count in test [2] of 122%. Also, the values for the z-score in test [3] (setting [10]), in [3] (setting [11]) and in test [3] (setting [12]) were 0.785, 1.4 and -1.34, respectively. For the same compound, the fluorescence slope in test [5] was -0.467 (inactive); in test [7], 0.00455 (inactive). For the same compound, the NADPH fluorescence slope in test [6] is -0.0001 (inactive). Moreover, the result in test [8] was inactive.
